Data as given in ChEMBL document CHEMBL5674882, “Benzolactam-related compounds promote apoptosis of HIV-infected human cells via protein kinase C-induced HIV latency reversal” (J Biol Chem, 2019).
Activity calls are given as the source filed them. The calls are words filed in the database; no cut-off is given here.

What was measured:
[1] = biological target: T1, Protein kinase C (PKC) (Homo sapiens) (UniProt O94806+P41743+P17252+P05129+Q05655+P05771+Q05513+Q02156+P24723+Q15139+Q04759); test: Activation of PKC in human J-Lat 6.3 cells infected with latent HIV-1 assessed as reversal of HIV-1 latency by measuring increase of GFP-positive cells at 10 uM in presence of pan-PKC inhibitor Go-6983 incubated for 24 hrs by flow cytometry; type: cell-based
Summary of the method: (§1)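 J-Lat 6.3 cells pretreated 3 h with a PKC inhibitor: Gö 6983 1 µM, Gö 6976 1 µM, GF 109203X 1 µM, PKCθ/δ inhibitor 10 µM, or Rottlerin 1 µM. Then exposed to 10 µM compound for 24 h; GFP-positive cells counted by flow cytometry. Mean ± S.D.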

ACH-2 cell line [2] = test: Induction of apoptosis in human ACH-2 cells at 1 uM incubated for 48 hrs by propidium iodide/annexin-V staining based flow cytometry (reference value: 3.16%); type: functional
[3] = Toxicity in human CD4+ T-cells assessed as elevation of supernatant cytokine concentrations of IFNgamma incubated for 24 hrs in presence of JQ1 by bead-based immunoassay; details: cd4+ t cell
Summary of the method: (§2)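 Purified CD4+ T-cells from healthy donors treated 24 h with 1 μm drug, 1 μm JQ1, or the combination. IL-2, IL-5, IL-6, IL-13, TNFα and IFN-γ in supernatants measured by flow-cytometry bead-based Th1/Th2 immunoassay. Run in duplicate.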

[4] = Induction of apoptosis in human CEM A3.01 cells assessed as caspase-3 activation at 1 uM incubated for 24 hrs by flow cytometry; type: functional
Summary of the method: (§3)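 Cells fixed in 1% paraformaldehyde, permeabilized, stained 30 min on ice with anti-active caspase-3 mAb, and analysed by flow cytometry. Three independent experiments.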

[5] = biological target: T1, Protein kinase C (PKC) (Homo sapiens); test: (§4) Activation of PKC in human U1 cells infected with latent HIV-1 assessed as reversal of HIV-1 latency by measuring increase in p24 antigen level incubated for 48 hrs by chemiluminescent enzyme immunoassay; type: cell-based; details: filed as activator
Protein kinase C (PKC) [6] = test: as §4; type: cell-based
Protein kinase C (PKC) [7] = test: Activation of PKC in human J-Lat 10.6 cells infected with latent HIV-1 assessed as reversal of HIV-1 latency by measuring increase of GFP-positive cells at 1 to 10000 nM incubated for 24 hrs by flow cytometry; type: cell-based
Summary of the method: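 J-Lat 10.6 or J-Lat 6.3 cells (5 × 10^5 cells/ml) incubated 24 h with graded drug concentrations; % GFP-positive cells determined by flow cytometry. Means ± S.D. of three independent experiments.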

[8] = biological target: T1, Protein kinase C (PKC) (Homo sapiens); test: Synergistic activation of PKC in CD4+ T-cells purified from HIV-infected patient assessed as increase in transcription of HIV mRNA at 5 uM incubated for 24 hrs by qRT-PCR method; type: cell-based; details: CD4+ T cell, filed as activator
Summary of the method: (§5)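 CD4+ T-cells purified from PBMC of patients on cART for at least 5 years with plasma viral load <20 copies/ml. Cells plated at 2.5 × 10^6 cells/ml and treated 24 h, alone or with 1 μm JQ1. Intracellular HIV RNA measured by qRT-PCR against a plasmid standard curve, normalised per ng input RNA, relative to untreated cells. Synergy assessed by Bliss independence model.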

Jurkat = test: Induction of apoptosis in human Jurkat cells assessed as caspase-3 activation at 1 uM incubated for 24 hrs by flow cytometry; type: functional; summary of the method: as §3
[9] = biological target: T1, Protein kinase C (PKC) (Homo sapiens); test: Activation of PKC in human J-Lat 6.3 cells infected with latent HIV-1 assessed as reversal of HIV-1 latency by measuring increase of GFP-positive cells at 10 uM in presence of PKC delta inhibitor Rottlerin incubated for 24 hrs by flow cytometry; type: cell-based; summary of the method: as §1
[10] = biological target: T1, Protein kinase C (PKC) (Homo sapiens); test: (§6) Activation of PKC in human ACH-2 cells infected with latent HIV-1 assessed as reversal of HIV-1 latency by measuring increase in p24 antigen level incubated for 48 hrs by chemiluminescent enzyme immunoassay; type: cell-based; details: ACH-2 cell line, filed as activator
Protein kinase C (PKC) [11] = test: as §6; type: cell-based; details: ach-2 cell line
[12] = Toxicity in human A3.01 cells assessed as reduction in cell viability after 48 hrs by WST8 assay; type: cell-based
Summary of the method: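 Parental, uninfected lines (A3.01 for ACH-2, U937 for U1) at 5 × 10^5 cells/ml cultured with or without drug. Viable cells read at 48 h (day 2) and expressed as % of untreated control. CC50 taken as the concentration lowering viability by 50%.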

[13] = biological target: T1, Protein kinase C (PKC) (Homo sapiens); test: Activation of PKC in human ACH-2 cells infected with latent HIV-1 assessed as reversal of HIV-1 latency by measuring increase in p24 antigen level at 5 to 50 nM incubated for 48 hrs in presence of 100 nM GSK525762A by chemiluminescent enzyme immunoassay; type: cell-based; details: ACH-2 cell line, dose 5-50 nM
Summary of the method: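 ACH-2 cells treated 48 h with 5–50 nM of the test agent, alone or combined with 100 nM GSK525762A (BRD4 inhibitor). Supernatant p24 measured by chemiluminescent immunoassay. Synergy or antagonism scored with the Bliss independence model (Δfaxy >0 synergy, <0 antagonism). Three independent experiments, mean ± S.D.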

[14] = Toxicity in human CD4+ T-cells assessed as elevation of supernatant cytokine concentrations of IL-6 incubated for 24 hrs in presence of JQ1 by bead-based immunoassay; details: cd4+ t cell; summary of the method: as §2
[15] = biological target: T1, Protein kinase C (PKC) (Homo sapiens); test: Activation of PKC in human J-Lat 10.6 cells infected with latent HIV-1 assessed as reversal of HIV-1 latency by measuring increase of GFP-positive cells at 100 to 400 nM in presence of 500 nM GSK525762A incubated for 24 hrs by flow cytometry; type: cell-based; details: filed as activator, dose 100-400 nM
[16] = Toxicity in human CD4+ T-cells assessed as elevation of supernatant cytokine concentrations of IL-5 incubated for 24 hrs in presence of JQ1 by bead-based immunoassay; details: cd4+ t cell; summary of the method: as §2
ACH-2 cell line [17] = test: Induction of apoptosis in human ACH-2 cells assessed as caspase-3 activation at 1 uM incubated for 24 hrs by flow cytometry; type: functional; summary of the method: as §3
[18] = biological target: T1, Protein kinase C (PKC) (Homo sapiens); test: Activation of PKC in human J-Lat 6.3 cells infected with latent HIV-1 assessed as reversal of HIV-1 latency by measuring increase of GFP-positive cells at 10 uM in presence of PKC theta/delta/epsilon/eta inhibitor PKCtheta/delta inhibitor incubated for 24 hrs by flow cytometry; type: cell-based; summary of the method: as §1
U-937 = test: Induction of apoptosis in human U-937 cells assessed as caspase-3 activation at 1 uM incubated for 24 hrs by flow cytometry; type: functional; summary of the method: as §3
[19] = biological target: T1, Protein kinase C (PKC) (Homo sapiens); test: Synergistic activation of PKC in CD4+ T-cells purified from HIV-infected patient assessed as increase in transcription of HIV mRNA at 1 uM incubated for 24 hrs in presence of 1 uM JQ1 by qRT-PCR method; type: cell-based; details: CD4+ T cell, filed as activator; summary of the method: as §5
[20] = biological target: T1, Protein kinase C (PKC) (Homo sapiens); test: Activation of PKC in human J-Lat 10.6 cells infected with latent HIV-1 assessed as reversal of HIV-1 latency by measuring increase of GFP-positive cells at 100 to 400 nM in presence of 200 nM Prostratin incubated for 24 hrs by flow cytometry; type: cell-based; details: filed as activator, dose 100-400 nM

SMILES: CCCCCCCCCCc1ccc2c(c1)N(C)[C@@H](C(C)C)C(=O)N[C@H](CO)C2
- Activity [1]: inactive
- Activity (ACH-2 cell line [2]): 58%
- Activity [3]: Non-Toxic
- Activity [4]: 2.01%
- Activity [5]: Dose-Dependent Effect
- EC50 (Protein kinase C (PKC) [6]): 0.034 µM
- EC50 (Protein kinase C (PKC) [7]): 10.6 µM
- fold change (FC) [8]: 1.4
- Activity (Jurkat): 2.63%
- Activity [9]: inactive
- Activity [10]: Dose-Dependent Effect
- EC50 (Protein kinase C (PKC) [11]): 0.025 µM
- CC50 at 48 h [12]: 21.1 µM
- Activity [13]: inactive
- Activity [14]: Non-Toxic
- Activity [15]: Active
- Activity [16]: Non-Toxic
- Activity (ACH-2 cell line [17]): 23%
- Activity [18]: inactive
- Activity (U-937): 0.5%
- fold change (FC) [19]: 13.2
- Activity [20]: Active
